Measurements published in PubChem BioAssay AID522 (The Scripps Research Institute Molecular Screening Center, 2006).
Among all 65,000 compounds or so, about 1,200 (1.8%) were called active.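 How the source made its calls: active means activation above the mean activation of all tested compounds plus 3 SD (cut at about 50% in these data); inactive means the rest.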 What follows is part of a selection rich in actives, with near analogues and random picks from the rest.

Target: Steroidogenic factor 1 (Homo sapiens) (UniProt Q13285)
Experiment: SF-1 ligand-binding domain transactivation enhancers – cell-based, CHO-K1, Gal4-SF-1 LBD, luciferase luminescence, primary screen (AID 522)
Details: CHO-K1 Gal4-SF-1 LBD luciferase reporter; at 10 µM; stronger effect = higher value; % increase over DMSO SF-1-specific signal
Outline: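 Compound – one dose, 10 µM compound, 1% DMSO · Test system – transient Gal4-SF-1 LBD reporter, CHO-K1 · Input – 4,000 cells in each well · Read-out basis – percent activation relative to DMSO median and mock-transfected background · Replicates – single measurement per compound · Technique – steady-glow luciferase luminescence, read after 15 min reagent incubation · Timing – 20 h compound treatment, 37 °C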

Sequence of Steroidogenic factor 1 (Homo sapiens) (Q13285 whole entry, looked up, the tested form may be a part): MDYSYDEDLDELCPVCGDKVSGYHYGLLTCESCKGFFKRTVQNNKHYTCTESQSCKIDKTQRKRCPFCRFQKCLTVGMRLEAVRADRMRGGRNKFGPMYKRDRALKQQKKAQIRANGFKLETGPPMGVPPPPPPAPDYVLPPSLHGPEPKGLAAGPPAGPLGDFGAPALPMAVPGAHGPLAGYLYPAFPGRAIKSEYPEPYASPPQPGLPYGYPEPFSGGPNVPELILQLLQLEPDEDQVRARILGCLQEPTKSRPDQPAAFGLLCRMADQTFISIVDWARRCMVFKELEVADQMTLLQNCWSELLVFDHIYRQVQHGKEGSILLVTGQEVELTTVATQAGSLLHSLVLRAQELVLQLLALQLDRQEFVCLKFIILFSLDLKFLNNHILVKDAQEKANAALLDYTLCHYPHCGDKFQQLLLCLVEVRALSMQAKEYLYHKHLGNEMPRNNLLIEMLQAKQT

Compound | activation
Cc1ccc(C(=O)Nc2nnc(-c3ccncc3)s2)o1 | 21.8% (inactive)
COc1ccc(N=Cc2c(O)[nH]c3ccccc23)cc1OC | 60.4% (active)
O=C(CN1C(=O)NC2(CCCCC2)C1=O)NCCC1=CCCCC1 | 2.8% (inactive)
O=C(Cc1ccccc1)n1nc(-c2ccccc2)nc1NCc1ccco1 | 50.5% (active)
CCOC(=O)c1sc(/N=C/Nc2nc(C)c(C(=O)OCC)s2)nc1C | -2% (inactive)
CCC(=O)NC(=Nc1nc2ccccc2s1)NC(=O)CC | 60.7% (active)
CC(C)(C)NC(=O)Cn1nnc(-c2ccccc2Cl)n1 | 50% (active)
COc1ccc2[nH]c(=O)c(-c3noc(-c4ccc(F)cc4)n3)cc2c1 | -0.1% (inactive)
COc1ccc2c(c1)CCc1c(C(=O)N3CCCC3)noc1-2 | 55.3% (active)
Cn1c(=O)n(C)c2cc(C(=O)Nc3ccc4c(c3)OCO4)ccc21 | 21.2% (inactive)
CC(C)(C)c1csc(NC2=NS(=O)(=O)c3ccccc32)n1 | 50.5% (active)
Cn1c(COc2ccc(Cl)cc2)nc2ccccc2c1=O | 45% (inactive)
COc1ccc(-n2nnnc2SCC(=O)c2ccc(OC)c(OC)c2)cc1 | -4.4% (inactive)
Cc1nnc(Sc2nc3c(c(=O)[nH]c(=O)n3C)n2Cc2ccccc2)s1 | -15% (inactive)
Cc1ccccc1OCCC(=O)Nc1c(C)n(C)n(-c2ccccc2)c1=O | 13.7% (inactive)
CCCCOc1ccc(NC(=O)CSCC(=O)OCC)cc1 | -6.4% (inactive)
COc1ccccc1CNC(=O)CCn1c(=O)sc2ccccc21 | -21.4% (inactive)
Cc1ccccc1N1C(=O)C2ON(c3ccccc3)C(c3ccncc3)C2C1=O (stereo unspecified) | 5.4% (inactive)
CCOc1nc(-c2ccc(OC)cc2)ccc1-c1noc(-c2cc(OC)c(OC)c(OC)c2)n1 | -8.3% (inactive)
Cc1cccc(NC(=O)c2ccc3ccccc3n2)n1 | 98.6% (active)
CNC(=O)NCCN1CCCC1=O | 1% (inactive)
COc1ccccc1N1CCN(C(=O)Cn2nnc(-c3cccs3)n2)CC1 | 5% (inactive)
Cc1cc(Br)ccc1NC(=O)C1CCCO1 (stereo unspecified) | -10.5% (inactive)
O=C(CSc1nnc(-c2ccco2)n1Cc1ccccc1)NC(=O)NCc1ccco1 | -12.1% (inactive)
Cc1cccc(N2CCN(S(=O)(=O)c3ccc4c(c3)c(=O)n(C)c(=O)n4C)CC2C)c1 (stereo unspecified) | 3.8% (inactive)
CN(CCc1ccccn1)S(=O)(=O)c1ccc2c3c(cccc13)C(=O)N2 | 14.4% (inactive)

Compound | activation
COc1ccc(OCc2ccc(-c3nc4ccccc4c(=O)n3N)o2)cc1 | 59% (active)
Cn1c(=O)c(C(=O)Nc2ncccn2)c(O)c2ccccc21 | 64.2% (active)
CSC1=NCCN1C(=O)c1ccc(S(=O)(=O)N2CCOCC2)cc1 | -27.8% (inactive)
Cn1nnc(NC(=O)CSc2ncn[nH]2)n1 | 4.4% (inactive)
COc1ccc(OC)c(C2N(c3ccccn3)C(=O)C3CCCN32)c1 (stereo unspecified) | -12.3% (inactive)
CS(=O)(=O)c1ccc2nc(NC(=O)C3C4C=CC(C4)C3C(=O)O)sc2c1 (stereo unspecified) | 8.1% (inactive)
Cc1ccc(C(=O)CSc2nc3ccccc3c(=O)n2N)o1 | 32.8% (inactive)
Cc1nc2c(c(=O)n1Cc1ccco1)c1nc3ccccc3nc1n2Cc1ccccc1 | -2.3% (inactive)
CN(C(=O)CSc1nnnn1-c1ccccc1)C1CCCCC1 | 34.6% (inactive)
CC(C)Cc1cc(C(=O)Nc2cc(Br)ccc2O)no1 | 11.7% (inactive)
Cc1ccc(C(=O)Nc2nnc(-c3cccs3)s2)cc1C | 80.9% (active)
CCOc1ccc2cc(C#N)c(SCC(=O)OC)nc2c1 | 26.5% (inactive)
O=C(COC(=O)c1ccccc1C(=O)c1ccccc1)c1ccco1 | -2.1% (inactive)
COc1ccc(OCC(=O)N2CCN(C(=O)COc3ccccc3)CC2)cc1 | -5.8% (inactive)
O=C(CCc1ccccc1)Nc1cccc(-c2nnc(-c3ccco3)o2)c1 | 27.9% (inactive)
COc1cc(OC)c(C(=O)Nc2ccc(N(C)C)cc2)cc1OC | 51.4% (active)
Cc1cc(NC(=O)c2cnn3cccnc23)n(-c2ccccc2)n1 | 2.1% (inactive)
C=CCn1c(=O)c2ccccc2n2c(SCC(=O)N3CCCc4ccccc43)nnc12 | -8.3% (inactive)
CCN1C(=O)/C(=C\N2CCN(c3ccccc3)CC2)SC1=S | -22.3% (inactive)
CCOC(=O)c1c(C)[nH]c(C(=O)NCc2ccccc2OC)c1C | 24.8% (inactive)
CCc1ccccc1NC1c2ccccc2C(=O)N1c1cccnc1 (stereo unspecified) | -5.1% (inactive)
Cn1c(=NC(=O)CSCC(=O)N2CCCCC2)sc2ccccc21 | 8.9% (inactive)
Cc1ccc(C)c2[nH]c(=O)c(CCNC(=O)CC(C)C)cc12 | -11.8% (inactive)
CCN1C(=O)c2cccc3c(N)ccc1c23 | 15.3% (inactive)
O=C(O)CSCNC(=O)CC12CC3CC(CC(C3)C1)C2 | -5.6% (inactive)
Nc1ncc(-c2cc3ccccc3oc2=O)s1 | 79.3% (active)

Compound | activation
COc1ccc(CCNC(=O)c2cc(-c3ccc4c(c3)OCO4)on2)cc1OC | 3.9% (inactive)
Cc1occc1C(=O)N1CCCc2ccccc21 | -7.2% (inactive)
CC(NC(=O)c1cc(-c2ccccc2)on1)c1ccccc1 (stereo unspecified) | 1.6% (inactive)
O=C(Cn1c(=O)sc2ccccc21)Nc1ccc2c(c1)OCCO2 | -9.9% (inactive)
CCc1nnc(NC(=O)c2ccc(S(=O)(=O)NC3CCCCC3)cc2)s1 | 6.1% (inactive)
CCN(CC(=O)Nc1ccc2c(c1)OCCO2)Cc1cc(=O)oc2cc(C)c(C)cc12 | -19.6% (inactive)
COc1ccc(-c2cc(C(F)(F)F)n3nc(C(=O)N4CCOCC4)c(Cl)c3n2)cc1 | -9.4% (inactive)
CC(=O)Nc1ccc(S(=O)(=O)N2CCN(C3CCCCCCC3)CC2)cc1 | -6.4% (inactive)
CCCCOc1ccc(-c2nnc(-c3ccco3)o2)cc1 | 23.6% (inactive)
CC1Cn2c(nnc2-c2cccs2)S1 (stereo unspecified) | -15.2% (inactive)
O=C(c1cccc(C(=O)N2CCc3ccccc32)n1)N1CCc2ccccc21 | -0.8% (inactive)
CCOc1ccc(-c2nnc(-c3ccco3)o2)cc1 | -48% (inactive)
COc1ccc(NC(=O)c2ccc(OC)cc2)cc1 | 30.5% (inactive)
COc1ccccc1N1CCN(C(=O)c2cc(-c3ccc(Br)cc3)on2)CC1 | 3.2% (inactive)
O=C1C(=O)N(CCN2CCOCC2)C(c2ccccn2)/C1=C(/O)c1ccc(Cl)cc1 (stereo unspecified) | -1.6% (inactive)
COC(=O)c1sc(NC(=O)c2ccc(OC)cc2OC)nc1C | -57.8% (inactive)
CCc1nnc(NC(=O)c2cccs2)s1 | 50% (active)
Cc1cccc(-n2c(N)c(C(=O)N3CCN(C)CC3)sc2=S)c1 | 3.5% (inactive)
O=C(O)C1CCCCC1C(=O)Nc1ccc(Cl)cc1 (stereo unspecified) | -2.8% (inactive)
CN(c1ccc(C(=O)N2CCc3ccccc3C2)cc1)S(C)(=O)=O | 22.9% (inactive)
Cc1nnc(NC(=O)CCC(=O)N2CCC(C)CC2)s1 | 0.2% (inactive)
CCOC(=O)c1ccc(-n2c(C)nc3c(cnn3-c3ccccc3C)c2=O)cc1 | 17.1% (inactive)
Cc1ccc(C(=O)Nc2ccc3c(c2)OCO3)cc1S(=O)(=O)N1CCCCC1 | 22.6% (inactive)
CCOC(=O)c1ccc(-c2ccc(C(=O)Nc3cccnc3)o2)cc1 | 51.3% (active)
COc1cccc(N2CCN(C3CC(=O)N(c4ccc(Cl)cc4)C3=O)CC2)c1 (stereo unspecified) | -14.7% (inactive)
CCOC(=O)c1cn(CC(=O)Nc2ccc(C(C)C)cc2)nn1 | 3.2% (inactive)

Compound | activation
Cc1cccc(-n2nc3c(c2NC(=O)c2ccc(Br)o2)CSC3)c1C | 9.6% (inactive)
COc1ccccc1-c1cc(C(=O)N2CCCCC2)no1 | 82.1% (active)
Cn1nnnc1SCC(=O)N1CCN(Cc2ccccc2)CC1 | -17.2% (inactive)
COC(=O)c1ccc(Oc2nc(NC(C)C)nc(SC)n2)cc1 | 2.8% (inactive)
CC(C)Cc1cc(C(=O)NCCc2ccccc2)no1 | 80.7% (active)
CCOC(=O)c1[nH]c2ccc(OC)cc2c1NC(=O)CCN1CCN(Cc2ccccc2)CC1 | -7.7% (inactive)
O=C(NCc1ccco1)c1nc(-c2ccccc2)n(-c2ccccc2)n1 | -4.9% (inactive)
Cc1ccc(C(=O)NC2CC(C)(C)NC(C)(C)C2)c(C)c1 | 4.3% (inactive)
CCn1c(SCC(=O)Nc2nc3ccc(OC)cc3s2)nnc1-c1ccoc1C | 13.2% (inactive)
Cc1nnc(SCCCn2c(N3CCCCC3)nc3c2c(=O)[nH]c(=O)n3C)s1 | -12.6% (inactive)
O=C(O)[C@@H]1CCCN1c1ncnc2sc3c(c12)CCC3 | -13.4% (inactive)
CS(=O)(=O)c1ccc2nc(NC(=O)CN3CCCCCC3)sc2c1 | -3.6% (inactive)
Cn1c(=NC(=O)C2CC2)sc2cc(F)cc(F)c21 | -2% (inactive)
COc1cc(OC)c(C(=O)NC2CCCCCC2)cc1OC | 2% (inactive)
CCN(CC)S(=O)(=O)c1cc(C(=O)Nc2ccccn2)ccc1C | 49.3% (inactive)
O=C(CSc1nnc(-c2c[nH]c3ccccc23)n1-c1ccc(F)cc1)NCc1ccco1 | 15.7% (inactive)
O=C(Nc1ncccn1)c1cccs1 | 18.9% (inactive)
N#CC(=C1SC=CS1)c1nc(-c2ccccc2)cs1 | 80.9% (active)
CCCc1[nH]nc2c1C(c1ccc(Br)s1)C(C#N)=C(N)O2 (stereo unspecified) | 15.9% (inactive)
COc1ccc(-n2ncc3c(N4CCc5ccccc54)ncnc32)cc1 | 59.8% (active)
OC(COc1ccc2ccccc2c1)CN1CCOCC1 (stereo unspecified) | 39.4% (inactive)
O=C(CSc1nnc2ccccn12)c1ccccc1 | 55.3% (active)
CCc1nnc(NC(=O)C2CCCN2S(=O)(=O)c2ccccc2)s1 (stereo unspecified) | -4.2% (inactive)
